{"source": "paper PMC8808266", "about": "(Photochemistry and photobiology, 2021)", "assay_type_in_all_cases": "cell-based, human", "key": {"OVCAR-4 cells": {"test_system": "OVCAR-4 cells", "experiment": "Fluorescence cell microscopy, probe uptake", "conditions": "1 μM probe, 30 min, 37 °C, compared to control probes", "summary_of_the_method": "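OVCAR-4 cells were maintained in RPMI-1640 with 10% FBS, 1% L-glutamine and 0.1 mM NEAA (37 °C, 5% CO2), grown to 70% confluency in chambered slides, then given 1 μM probe in medium for 30 min at 37 °C. After 3 PBS washes, they were fixed in cold 4% PFA (20 min, RT), Hoechst-stained (3 μM, 10 min) and imaged by epifluorescence. Mean intensity: 200-pixel rolling-ball subtraction, auto-threshold, average ± SEM.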"}, "A549 cells [1]": {"test_system": "A549 cells", "experiment": "Competitive blocking study of probe uptake", "conditions": "repeated many times using fixed and living cells; excess cRGDfK or Cilengitide", "summary_of_the_method": "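A549 cells at 70% confluency on 8-well slides received 200 μM cRGDfK or 50 μM cilengitide 5 min before the test compound; the blocker stayed during a 30 min, 37 °C incubation with 1 μM test compound. Cells were then PBS-washed ×3, fixed in cold 4% PFA (20 min, RT), Hoechst-stained (3 μM) and imaged. Intensity came from 200-pixel rolling-ball background subtraction and auto-threshold, as average ± SEM.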"}, "A549 cells [2]": {"test_system": "A549 cells", "experiment": "Colocalization / co-incubation with Cy3-cRGDfK", "conditions": "co-incubation with 1 μM Cy3-cRGDfK, 1 μM probe, 30 min", "summary_of_the_method": "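Live A549 cells at 70% confluency in chambered slides were co-incubated 30 min at 37 °C with 1 μM Cy3-cRGDfK plus 1 μM test compound in medium. They were then PBS-washed ×3, Hoechst-stained (3 μM, 10 min, RT) and imaged by epifluorescence (TxRed and Cy5.5 filters). After 10-pixel rolling-ball background subtraction, Pearson's correlation coefficient was computed and reported as average ± SEM.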"}, "HT-1080 cells": {"test_system": "HT-1080 cells", "experiment": "Fluorescence cell microscopy, probe uptake", "conditions": "1 μM probe, 30 min, 37 °C, compared to control probes", "summary_of_the_method": "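HT-1080 cells were kept in EMEM with 10% FBS, 0.1 mM NEAA, 1.5 g/L bicarbonate, 1 mM pyruvate and 1% pen/strep (37 °C, 5% CO2), then grown to 70% confluency. They were exposed to 1 μM probe in medium for 30 min at 37 °C, washed ×3 with PBS, fixed in cold 4% PFA, Hoechst-stained and imaged (Cy5.5 filter). Intensity: rolling-ball background subtraction, auto-threshold, average ± SEM.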"}}, "data": [{"substance": "DRGDG (bicyclic or more) [SF8(DRGDG)2]", "values": [{"measurement": "probe uptake (mean fluorescence intensity of epifluorescence micrographs)", "setting": "OVCAR-4 cells", "value": "Enhanced uptake"}, {"measurement": "cell uptake of probe in competition imaging experiments", "setting": "A549 cells [1]", "value": "not reduced"}, {"measurement": "cell uptake of probe in the presence of Cy3-cRGDfK", "setting": "A549 cells [2]", "value": "did not reduce cell uptake"}, {"measurement": "probe uptake (mean fluorescence intensity of epifluorescence micrographs)", "setting": "HT-1080 cells", "value": "Enhanced uptake"}]}]}
